ChEMBL document CHEMBL4334422, “Toxicities and beneficial protection of H2S donors based on nonsteroidal anti-inflammatory drugs” (Medchemcomm, 2019)
Calls of active or inactive are those of the source. No cut-off for these calls is given here.

Tests used:
[1] = Toxicity in Wistar kyoto rat assessed as hemoglobin count in blood at 0.01 mmol/kg, ip administered for 14 days (reference value: 138 g/L); assay type: organism-based; settings: in vivo, 336 h
Method in brief: (§1)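 Normal WKY rats (6 per group) received compound in 10% 1,3-propanediol intraperitoneally daily for 14 days. Controls received an equal volume of vehicle. Urine was collected in metabolic cages throughout dosing. At the end of dosing, blood was taken from the eyeball for haematology, and urine parameters were analysed.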

[2] = Toxicity in Wistar kyoto rat assessed as ketone body level in urine at 0.01 mmol/kg, ip administered for 14 days (reference value: 4 umol/L); assay type: organism-based; settings: in vivo, 336 h
Method in brief: (§2)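 Normal WKY rats, 6 per group, received an intraperitoneal injection once daily for 14 consecutive days. The compound was dissolved in 10% 1,3-propanediol, and controls received an equal volume of vehicle. Urine was collected in metabolic cages during dosing. At the end, blood was drawn from the eyeball for haematology, and urinalysis values were compared with the vehicle group.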

[3] = Toxicity in Wistar kyoto rat assessed as monocyte ratio in blood at 0.01 mmol/kg, ip administered for 14 days (reference value: 0.5%); assay type: organism-based; settings: in vivo, 336 h; method in brief: as §2
H9c2 [4] = assay: Cytoprotective activity against H2O2-induced toxicity in rat H9c2 cells assessed as increase in cell viability pretreated with compound followed by H2O2 addition and measured after 1 hrs relative to control; assay type: functional
Method in brief: (§3)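 H9c2 cells were injured with H₂O₂ (400 µM) for 1, 4 or 8 h to give light, medium and heavy damage, in the presence of compound at 10–80 µM. Acetaminophen or ibuprofen served as controls. Viability was measured as mean ± SD of three experiments. SOD and MDA contents were measured as mean ± SD of four experiments. Morphology was assessed by Giemsa staining under light microscopy.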

[5] = Toxicity in Wistar kyoto rat assessed as leukocyte count in blood at 0.01 mmol/kg, ip administered for 14 days (reference value: 6.88 10^9/L); assay type: organism-based; settings: in vivo, 336 h; method in brief: as §2
[6] = Toxicity in Wistar kyoto rat assessed as urine pH at 0.01 mmol/kg, ip administered for 14 days (reference value: 8.4); assay type: organism-based; settings: in vivo, 336 h; method in brief: as §2
[7] = Toxicity in Wistar kyoto rat assessed as basophilic ratio in blood at 0.01 mmol/kg, ip administered for 14 days (reference value: 2.2%); assay type: organism-based; settings: in vivo, 336 h; method in brief: as §1
[8] = Toxicity in Wistar kyoto rat assessed as neutrophil ratio in blood at 0.01 mmol/kg, ip administered for 14 days (reference value: 54.7%); assay type: organism-based; settings: in vivo, 336 h; method in brief: as §2
[9] = Half life of compound in pH 7.4 phosphate buffer at 40 mM in presence of TECP or cysteine by methylene blue dye based UV-Vis spectrophotometric method; assay type: physicochemical; settings: phosphate buffer with TECP or cysteine
Method in brief: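 A 40 mM compound solution in pH 7.4 phosphate buffer was mixed with TECP or L-cysteine (1.0 mM) as promoter. Aliquots were mixed with methylene blue reagent, and after 20 min absorbance was read at 670 nm. H₂S was quantified against a Na₂S standard curve, and concentration-versus-time release curves were plotted to give half-lives.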

[10] = Toxicity in Wistar kyoto rat assessed as nitrite level in urine at 0.01 mmol/kg, ip administered for 14 days; assay type: organism-based; settings: in vivo, 336 h; method in brief: as §2
[11] = Toxicity in Wistar kyoto rat assessed as bilirubin level in urine at 0.01 mmol/kg, ip administered for 14 days (reference value: 10 umol/L); assay type: organism-based; settings: in vivo, 336 h; method in brief: as §1
[12] = Toxicity in Wistar kyoto rat assessed as red blood cell count in blood at 0.01 mmol/kg, ip administered for 14 days (reference value: 6.83 10^12/L); assay type: organism-based; settings: in vivo, 336 h; method in brief: as §2
H9c2 [13] = assay: Cytoprotective activity against H2O2-induced toxicity in rat H9c2 cells assessed as increase in cell viability at 80 uM pretreated with compound followed by H2O2 addition and measured after 1 hrs relative to control; assay type: functional; method in brief: as §3
[14] = Toxicity in Wistar kyoto rat assessed as urobilinogen level in urine at 0.01 mmol/kg, ip administered for 14 days (reference value: 1 umol/L); assay type: organism-based; settings: in vivo, 336 h; method in brief: as §2
[15] = Toxicity in Wistar kyoto rat assessed as platelet count in blood at 0.01 mmol/kg, ip administered for 14 days (reference value: 670 10^9/L); assay type: organism-based; settings: in vivo, 336 h; method in brief: as §2
[16] = Toxicity in Wistar kyoto rat assessed as occult blood cells level in urine at 0.01 mmol/kg, ip administered for 14 days (reference value: 10 /uL); assay type: organism-based; settings: in vivo, 336 h; method in brief: as §2
[17] = Toxicity in Wistar kyoto rat assessed as Vc in urine at 0.01 mmol/kg, ip administered for 14 days; assay type: organism-based; settings: in vivo, 336 h; method in brief: as §1
[18] = Toxicity in Wistar kyoto rat assessed as glucose in urine at 0.01 mmol/kg, ip administered for 14 days; assay type: organism-based; settings: in vivo, 336 h; method in brief: as §1
H9c2 [19] = assay: Cytoprotective activity against H2O2-induced toxicity in rat H9c2 cells assessed as increase in cell viability at 10 to 80 uM pretreated with compound followed by H2O2 addition and measured after 8 hrs relative to control; assay type: functional; method in brief: as §3
[20] = Toxicity in Wistar kyoto rat assessed as proportion in urine at 0.01 mmol/kg, ip administered for 14 days (reference value: 1.01); assay type: organism-based; settings: in vivo, 336 h; method in brief: as §2
H9c2 [21] = assay: Cytoprotective activity against H2O2-induced toxicity in rat H9c2 cells assessed as increase in SOD level at 10 to 80 uM pretreated with compound followed by H2O2 addition and measured after 8 hrs; assay type: functional, cell-based; method in brief: as §3
[22] = Toxicity in Wistar kyoto rat assessed as leukocyte in urine at 0.01 mmol/kg, ip administered for 14 days (reference value: 10 ca cells/uL); assay type: organism-based; settings: in vivo, 336 h; method in brief: as §2
[23] = Toxicity in Wistar kyoto rat assessed as protein level in urine at 0.01 mmol/kg, ip administered for 14 days (Rvb =0 g/L); assay type: organism-based; settings: in vivo, 336 h; method in brief: as §2
H9c2 [24] = assay: Cytoprotective activity against H2O2-induced toxicity in rat H9c2 cells assessed as decrease in MDA level pretreated with compound followed by H2O2 addition and measured after 8 hrs; assay type: functional, cell-based; method in brief: as §3
[25] = Toxicity in Wistar kyoto rat assessed as eosinophil ratio in blood at 0.01 mmol/kg, ip administered for 14 days (reference value: 1.8%); assay type: organism-based; settings: in vivo, 336 h; method in brief: as §1
H9c2 [26] = assay: Cytotoxicity against rat H9c2 cells assessed as reduction in cell viability at 10 to 80 uM incubated for 24 hrs; assay type: cell-based; settings: h9c2, 24 h
Method in brief: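 Rat cardiac H9c2 cells were grown in DMEM with 10% FBS and penicillin/streptomycin at 37 °C and 5% CO₂. They were seeded at 5×10⁴ cells/mL and allowed to adhere for 8 h. Cells were exposed to 10, 40 or 80 µM compound for 24 h, and survival was compared with untreated cells.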

[27] = Toxicity in Wistar kyoto rat assessed as lymphocyte ratio in blood at 0.01 mmol/kg, ip administered for 14 days (reference value: 42.1%); assay type: organism-based; settings: in vivo, 336 h; method in brief: as §2
Rattus norvegicus = assay: Antihypertensive activity in spontaneously hypertensive Wistar kyoto rat assessed as reduction in diastolic arterial pressure at 40 mg/kg, ip administered for 6 hrs and measured every 30 mins post treatment by tail-cuff method; assay type: functional
Method in brief: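 Male SHRs (8 weeks, 300 ± 25 g; 6 per group), given compound intraperitoneally once daily at 8 am in 0.5% (w/v) sodium carboxymethyl cellulose/DMSO 3/1 (v/v), 2 mL·kg⁻¹. Vehicle-treated SHR and WKY controls. SBP, DBP and heart rate were measured by tail-cuff on awake, restrained rats before dosing, then every 30 min for 6 h. Values are mean ± SD of four independent experiments.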

Compound | Activity [1] [g/L] | Activity [2] | Activity [3] [%] | Activity (H9c2 [4]) | Activity [5] [×10⁹ /L] | pH [6] | Activity [7] [%] | Activity [8] [%] | half-life at 40000 µM [9] [min] | Activity [10] | Activity [11] [µmol/L] | Activity [12] [×10¹² /L] | Activity (H9c2 [13]) [%] | Activity [14] [µmol/L] | Activity [15] [×10⁹ /L] | Activity [16] | Activity [17] | Activity [18] | Activity (H9c2 [19]) [%] | Ratio [20] | further results
CC(C)Cc1ccc(C(C)C(=O)Oc2ccc(C(N)=S)cc2)cc1 (stereo not drawn) | 119 | Non-Toxic | 1.8 | Dose-dependent effect | 1.72 | 7.5 | 0 | 44.4 | 20.1 | Non-Toxic | 17 | 5.5 | 11.9 | 16 | 161 | Non-Toxic | Non-Toxic | Non-Toxic | < 5 | 1.005 | Activity (H9c2 [21]): Active; Activity [22]: 70 µL⁻¹; Activity [23]: 3 g/L; Activity (H9c2 [24]): Dose-dependent effect; Activity [25]: 1%; Activity (H9c2 [26]): Non-Toxic; Activity [27]: 52.8%
CC(C)Cc1ccc(C(C)C(=O)Oc2ccc(-c3cc(=S)ss3)cc2)cc1 (stereo not drawn) | 136 | 500 µmol/L | 0.9 | Dose-dependent effect | 3.27 | 7.5 | 0.2 | 35.9 | 1.4 | Toxic | 50 | 5.9 | 9.4 | 66 | 114 | Non-Toxic | Non-Toxic | Non-Toxic | < 5 | 1.005 | Activity (H9c2 [21]): Active; Activity [22]: 500 µL⁻¹; Activity [23]: 3 g/L; Activity (H9c2 [24]): Dose-dependent effect; Activity [25]: 2.6%; Activity (Rattus norvegicus): 112.4 mmHg; Activity (H9c2 [26]): Non-Toxic; Activity [27]: 60.4%
CC(=O)Nc1ccc(OC(=O)CCCCC2CCSS2)cc1 (stereo not drawn) | 135 | 4000 µmol/L | 1.3 | Dose-dependent effect | 2.89 | 7.5 | 0.2 | 31.7 | 14.1 | Non-Toxic | 12 | 6.08 | 13.3 | 3.3 | 194 | 80 µL⁻¹ | Non-Toxic | Non-Toxic | 8.6 | 1.005 | Activity (H9c2 [21]): Active; Activity [22]: Non-Toxic; Activity [23]: 3.2 g/L; Activity (H9c2 [24]): Dose-dependent effect; Activity [25]: 2.6%; Activity (Rattus norvegicus): 99.4 mmHg; Activity (H9c2 [26]): Non-Toxic; Activity [27]: 64.2%
